# Where “and” joins values, the source holds several entries; their conditions need not be identical. Identical values can stand only once. Entries after “also recorded” stand apart in the source; their conditions may differ. Like-named read-outs stand apart in the source and are kept apart here.
# Legend:
# [1] = test system: MIA PaCa-2 cells; test: 7-day MTT growth inhibition assay, MIA PaCa-2; type: cell-based; conditions: for IC50: Homo sapiens, MIA PaCa-2, 168 h; for activity (cytotoxicity in pancreatic cancer cells): 7-day MTT assay
# In short: (§1)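 Cells were seeded in glucose-containing medium (MIA PaCa-2 200 cells/well; BxPC-3 300 cells/well), incubated overnight at 37 °C, 5% CO2, then exposed to test compound or DMSO for 7 days. MTT (3 mg/mL solution) was added for 4 h, formazan dissolved in DMSO, and A570 read. Inhibition = [1 − (At−Ab)/(Ac−Ab)] × 100. IC50 came from nonlinear regression; at least three independent runs.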
# [2] = test system: BxPC-3 cells; test: 7-day MTT growth inhibition assay, BxPC-3; type: cell-based; conditions: Homo sapiens, BXPC-3, 168 h, read-out: IC50 in BxPC-3 cells
# In short: as §1
# [3] = Microsomal stability test, human liver microsome; type: in vitro ADME; conditions: human liver microsomes
# In short: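 Human liver microsomes (10 µL at 20 mg/mL) were combined with 330 µL 0.1 M phosphate buffer (3.3 mM MgCl2) and 40 µL of 10 µM test compound, with NADPH in the same buffer. Verapamil was the positive control.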
# [4] = Microsomal stability test, mouse liver microsome; type: in vitro ADME; conditions: MLM and HLM t1/2, vs compound 1
# [5] = test system: OXPHOS Complex I; test: NAD+/NADH ratio; type: cell-based; conditions: MIA PaCa-2 cells, NAD/NADH-Glo Assay, 2 days treatment
# In short: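 MIA PaCa-2 cells (5 × 10^3/well) were treated the next day for 48 h with test compound in RPMI 1640 + 10% FBS. Cells were PBS-washed and lysed in bicarbonate base buffer with 1% DTAB. For NAD+, lysate was acid-treated (0.4 N HCl); for NADH, lysate was heated directly; both at 60 °C for 15 min, then neutralised with Trizma. After 30 min with Glo detection reagent, luminescence was read. IC50 of the NAD+/NADH ratio came from nonlinear regression.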
# [6] = test system: MIA PaCa-2 cells; test: 3-day MTT assay in glucose- or galactose-containing medium; type: cell-based
# In short: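 MIA PaCa-2 cells were treated with test compound for 3 days in glucose-containing medium. MTT (3 mg/mL solution) was added for 4 h at 37 °C. Supernatant was removed, formazan was dissolved in DMSO, and absorbance was read at 570 nm. IC50 came from nonlinear regression of log concentration–response curves. Experiments were run at least three times.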
# [7] = test system: Pan02 cells; test: Pan02 syngeneic pancreatic cancer model efficacy study; type: in vivo; conditions: for tumor growth inhibition: Pan02 syngeneic model
# In short: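 Female C57BL/6 mice, 6-10 weeks old, received 5×10^6 Pan02 cells s.c. in the right flank and were randomized (n = 5/group) at ~100 mm3. Dosing was daily for 28 days in 10% DMSO/50% PG/40% saline, or 10% DMSO/60% PG/30% saline for the 15 mg/kg dose. Tumours were measured by caliper twice weekly, V = (length × width²)/2. Body weight was recorded before dosing, then twice weekly.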
# [8] = Pharmacokinetics in CD-1 mice; type: in vivo; conditions: plasma
# In short: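 CD-1 mice received test compound at 2 mg/kg i.v. or 10 mg/kg p.o., and plasma concentration–time profiles were measured. Parameters came from non-compartmental analysis: AUC(0-tldc) to last detectable concentration and AUC(0-inf) extrapolated to infinity. Terminal half-life used ≥3 terminal-phase points. Bioavailability = (AUCpo × Dose_iv)/(AUCiv × Dose_po) × 100%.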
# [9] = read-out: IC50 in MIA PaCa-2 cells
smiles,measurement,setting,value
"CCC(CC)S(=O)(=O)c1ccc(S(=O)(=O)N2CCC[C@@H](C(=O)N3CCC(F)(F)CC3)C2)cc1 [Compound 25, (R)-(4,4-Difluoropiperidin-1-yl)(1-((4-(pentan-3-ylsulfonyl)phenyl)sulfonyl)piperidin-3-yl)methanone]",IC50,[1]; [9],~10 nM
same,IC50,[2],< 100 nM
CCOC(=O)[C@@H]1CCCN(S(=O)(=O)c2ccc(S(=O)(=O)N(CC)CC)cc2)C1 [Compound 1],HLM t1/2 (human liver microsome half life),[3],36 s
CCN(CC)S(=O)(=O)c1ccc(S(=O)(=O)N2CCC[C@@H](C(=O)NC3COC3)C2)cc1 [Compound 2],improvement of microsomal stability over compound 1,[4],more than 30 fold
"CCN(CC)S(=O)(=O)c1ccc(S(=O)(=O)N2CCC[C@@H](C(=O)N3CCC(F)(F)CC3)C2)cc1 [Compound 16, (R)-4-((3-(4,4-Difluoropiperidine-1-carbonyl)piperidin-1-yl)sulfonyl)-N,N-diethylbenzenesulfonamide]","NAD+/NADH ratio (IC50, nM) Glucose medium",[5],23 ± 18.1 nM
"CP(C)(=O)c1ccc(S(=O)(=O)N2CCC[C@@H](C(=O)N3CCC(F)(F)CC3)C2)cc1 [Compound 30, (R)-(4,4-Difluoropiperidin-1-yl)(1-((4-(dimethylphosphoryl)phenyl)sulfonyl)piperidin-3-yl)methanone]",activity (cytotoxicity in pancreatic cancer cells),[1],complete loss of activity
"CCN(CC)S(=O)(=O)c1ccc(S(=O)(=O)N2CCC[C@@H](C(=O)N3CCC(OC)CC3)C2)cc1 [Compound 12, (R)-N,N-Diethyl-4-((3-(4-methoxypiperidine-1-carbonyl)piperidin-1-yl)sulfonyl)benzenesulfonamide]",activity in glucose-containing medium,[6],inactive
same,improvement in MIA PaCa-2 cell growth inhibition,[1]; vs compound 11,2 fold
"O=C([C@@H]1CCCN(S(=O)(=O)c2ccc(S(=O)(=O)N3CC[C@@H](O)C3)cc2)C1)N1CCC(F)(F)CC1 [Compound 21, (4,4-Difluoropiperidin-1-yl)((R)-1-((4-(((R)-3-hydroxypyrrolidin-1-yl)sulfonyl)phenyl)sulfonyl)piperidin-3-yl)methanone]","NAD+/NADH ratio (IC50, nM) Glucose medium",[5],67.5 ± 18.8 nM
"O=C([C@@H]1CCCN(S(=O)(=O)c2ccc(S(=O)(=O)C3CCC3)cc2)C1)N1CCC(F)(F)CC1 [Compound 27, (R)-(1-((4-(Cyclobutylsulfonyl)phenyl)sulfonyl)piperidin-3-yl)(4,4-difluoropiperidin-1-yl)methanone]",tumor growth inhibition,[7]; 2.5 mg/kg i.p. once daily for 28 days,significant tumor growth inhibition
same,IC50,[1]; [9],~10 nM
same,"NAD+/NADH ratio (IC50, nM) Glucose medium",[5],3.2 ± 1.3 nM
same,IC50,[2],< 100 nM
"CN(C)S(=O)(=O)c1ccc(S(=O)(=O)N2CCC[C@@H](C(=O)N3CCC(F)(F)CC3)C2)cc1 [Compound 20, (R)-4-((3-(4,4-Difluoropiperidine-1-carbonyl)piperidin-1-yl)sulfonyl)-N,N-dimethylbenzenesulfonamide]",IC50,[1]; read-out: MIA PaCa-2 IC50,118 ± 44 nM
same,"NAD+/NADH ratio (IC50, nM) Glucose medium",[5],34 ± 15 nM
"CCP(=O)(CC)c1ccc(S(=O)(=O)N2CCC[C@@H](C(=O)N3CCC(F)(F)CC3)C2)cc1 [Compound 31, (R)-(1-((4-(diethylphosphoryl)phenyl)sulfonyl)piperidin-3-yl)(4,4-difluoropiperidin-1-yl)methanone]",activity (cytotoxicity in pancreatic cancer cells),[1],complete loss of activity
"CC(C)S(=O)(=O)c1ccc(S(=O)(=O)N2CCC[C@@H](C(=O)N3CCC(F)(F)CC3)C2)cc1 [Compound 23, (R)-(4,4-Difluoropiperidin-1-yl)(1-((4-(isopropylsulfonyl)phenyl)sulfonyl)piperidin-3-yl)methanone]",tolerability,"[7]; Pan02 model, once daily for 28 days, 20 7.5 mg/kg i.p., 21 15 mg/kg i.p., 27 2.5 mg/kg i.p., 23 10 mg/kg p.o.",well tolerated
same,tumor growth inhibition,"[7]; 10 mg/kg p.o. once daily for 28 days, 10 mg/kg",significant tumor growth inhibition; also recorded: significant tumor growth delay
same,IC50,[1]; [9],~10 nM
same,"NAD+/NADH ratio (IC50, nM) Glucose medium",[5],3.6 nM and 3.6 ± 3.2 nM
same,IC50,[2],< 100 nM
same,AUC(0-inf),[8]; IV 2 mg/kg,657.0 nM:h
same,AUC(0-tldc),[8]; IV 2 mg/kg,650.0 nM:h
same,AUC(0-inf),[8]; PO 10 mg/kg,417.1 nM:h
same,AUC(0-tldc),[8]; PO 10 mg/kg,368.1 nM:h

# Reference: article PMC9165018 (Journal of medicinal chemistry, 2022)
